Results taken from ChEMBL document CHEMBL1139140, “Synthesis, antimycobacterial activity evaluation, and QSAR studies of chalcone derivatives” (2007).

Key:
[1] = system: Mycobacterium tuberculosis; experiment: Antimicrobial activity against Mycobacterium tuberculosis H37Rv at 50 ug/ml assessed as reduction of relative light units; format: functional; design: scale not given: the % may be the effect or the level left
How it was run: (§1)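 Luciferase reporter phage assay on M. tuberculosis H37Rv. Bacteria (McFarland No.2 suspension) in G7H9, with or without compound, incubated 72 h at 37 °C; two drug-free controls per sample. Phage phAE129 with CaCl2 added, then 4 h at 37 °C. D-luciferin (0.3 mM, citrate pH 4.5) added; RLU read after 10 s integration, duplicate readings averaged. Percent RLU reduction versus control; repeated if control mean RLU <1000.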

[2] = system: Mycobacterium tuberculosis; experiment: Antimicrobial activity against Mycobacterium tuberculosis H37Rv at 100 ug/ml assessed as reduction of relative light units; format: functional; design: scale not given: the % may be the effect or the level left; how it was run: as §1

| SMILES | Activity [1] | Activity [2] |
| --- | --- | --- |
| COc1ccccc1/C=C/C(=O)c1ccccc1 | 66.07% | 72.98% |
| COc1ccc(/C=C/C(=O)c2cccc([N+](=O)[O-])c2)c(OC)c1 | 92.19% | 96.45% |
| CSc1ccc(/C=C/C(=O)c2ccc([N+](=O)[O-])cc2)cc1 | 30.95% | 48.06% |
| CSc1ccc(/C=C/C(=O)c2ccc(Cl)cc2)cc1 | 24.06% | 48.83% |
| COc1ccc(/C=C/C(=O)c2ccc(Cl)cc2Cl)cc1OC | 0% | 12.17% |
| COc1ccc(/C=C/C(=O)c2ccc(C)cc2)cc1 | 60.24% | 98.52% |
| CN(C)c1ccc(/C=C/C(=O)c2cccc([N+](=O)[O-])c2)cc1 | 90.06% | 96.22% |
| CSc1ccc(/C=C/C(=O)c2cccc(O)c2)cc1 | 31.59% | 98.86% |
| COc1ccc(C(=O)/C=C/c2ccc(SC)cc2)cc1 | 7.36% | 17.38% |
| CSc1ccc(/C=C/C(=O)c2ccc(C)cc2)cc1 | 16.88% | 51.59% |
| CSc1ccc(/C=C/C(=O)c2ccccc2O)cc1 | 68.41% | 90.52% |
| CSc1ccc(/C=C/C(=O)c2ccccc2)cc1 | 46.29% | 66.51% |
| CSc1ccc(/C=C/C(=O)c2ccc(Cl)cc2Cl)cc1 | 0% | 0% |
| CSc1ccc(/C=C/C(=O)c2ccc(Br)cc2)cc1 | 0% | 21.87% |
| CN(C)c1ccc(/C=C/C(=O)c2ccccc2)cc1 | 70.02% | 70.18% |
| COc1ccccc1/C=C/C(=O)c1cccc([N+](=O)[O-])c1 | 84.16% | 97.94% |
| CSc1ccc(/C=C/C(=O)c2ccc(O)cc2)cc1 | 29.25% | 55.16% |
| COc1ccc(/C=C/C(=O)c2cccc(O)c2)cc1 | 98.9% | 99.04% |
| CSc1ccc(/C=C/C(=O)c2cccc([N+](=O)[O-])c2)cc1 | 0% | 0% |
| COc1ccc(/C=C/C(=O)c2cccc([N+](=O)[O-])c2)cc1OC | 64.61% | 89.27% |
| COc1ccccc1/C=C/C(=O)c1ccc([N+](=O)[O-])cc1 | 94.3% | 98.15% |
| CN(C)c1ccc(/C=C/C(=O)c2ccc(Cl)cc2Cl)cc1 | 31.55% | 33.8% |
| COc1cc(/C=C/C(=O)c2ccccc2)cc(OC)c1OC | 43.16% | 63.9% |
| COc1ccc(/C=C/C(=O)c2ccccc2)cc1 [4-METHOXY CHALCONE] | 58.75% | 65.08% |
| O=C(/C=C/c1ccccc1)c1ccccc1 [CHALCONE] | 41.93% | 50.64% |
